Here are results for twelve compounds from ChEMBL document CHEMBL1121726, “Pyrazolopyrimidine nucleosides. 12. Synthesis and biological activity of certain pyrazolo[3,4-d]pyrimidine nucleosides related to adenosine” (1981).

Calls of active or inactive are those of the source. No cut-off for these calls is given here.

Assay [1] concerns L1210. Description: Increase in life span of tumor L1210 leukemic mice 1 day after 133 mg/kg administered. Type of assay: functional, Mus musculus. Summed up:
(§1)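 Mice bearing L1210 or P388 leukemia were injected with drug at the listed dose per injection on the listed days after tumor-cell inoculation. ILS was the percentage increase in life span of treated mice over untreated tumor-bearing controls.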

Assay [2] relates to L1210. Description: Toxicity against L1210 leukemic cells 1 day after administration of 133 mg/kg of the compound; No. As to conditions: Mus musculus. Type of assay: functional, organism-based. On the set-up: dose 133 mg/kg. Summed up:
(§2)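 Mice bearing L1210 or P388 leukemia were injected at the stated dose per injection on the listed days after tumor-cell inoculation. Host toxicity scores whether higher doses on the same schedule caused drug-induced shortening of life span: y = yes, n = no, nt = no higher dose tested.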

Assay [3] relates to P388. The assay is described as follows: Toxicity against P388 leukemic cells 1-9 days after administration of 25 mg/kg of the compound; No. On the set-up: dose 25 mg/kg. The following applies: Mus musculus. The assay is classed as functional, organism-based. The essentials:
as §2

The test system of assay [4] is L1210. The assay is described as follows: Number of mice surviving 1 day after 133 mg/kg administered; 1/6. Type of assay: functional, Mus musculus.
In assay [5] the test system is P388. The assay is described as follows: Increase in life span of tumor P388 leukemic mice 1-9 days after 25 mg/kg administered. The assay is classed as functional, Mus musculus.
Assay [6] concerns L1210. Description: In vitro inhibition of growth of L1210 mouse leukemic cells. Type of assay: functional. The following applies: read-out: ID50 (the source's name). Summed up:
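L1210 cells grown in static suspension culture in Fischer's medium for leukemic cells of mice, exposed to a range of test-compound concentrations. Growth rate measured over 3 days.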

The subject of the next assay is P388 (Mus musculus). Description: Increase in life span of tumor P388 leukemic mice 1-9 days after 9.3 mg/kg administered.
Assay [7] deals with L1210. Description: Toxicity against L1210 leukemic cells 1-5 days after administration of 400 mg/kg of the compound; nt= No higher dose tested. Type of assay: functional, organism-based. Further details: dose 400 mg/kg. The following applies: Mus musculus. The essentials: as §2
For assay [8], the system named is L1210. Description: Increase in life span of tumor L1210 leukemic mice 1-5 days after 400 mg/kg administered. The assay is classed as functional, Mus musculus. The essentials: as §1
In assay [9] the test system is P388. Description: Toxicity against P388 leukemic cells 1,5,9 days after administration of 100 mg/kg of the compound; Yes. As to conditions: Mus musculus.
The subject of assay [10] is L1210. Description: Toxicity against L1210 leukemic cells 1-5 days after administration of 25 mg/kg of the compound; Yes. The assay is classed as functional, organism-based. On the set-up: dose 25 mg/kg. As to conditions: Mus musculus. The essentials:
as §2

The test system of assay [11] is L1210. Description: Number of mice surviving 1-5 days after 25 mg/kg administered; 1/12. The assay is classed as functional, Mus musculus.
For assay [12], the system named is L1210. The assay is described as follows: Increase in life span of tumor L1210 leukemic mice 1-5 days after 25 mg/kg administered. Type of assay: functional, Mus musculus. The essentials: as §1
The subject of assay [13] is P388. The assay is described as follows: Increase in life span of tumor P388 leukemic mice 1,5,9 days after 100 mg/kg administered.
The subject of assay [14] is L1210. Description: […] against L1210 leukemic cells 1-5 days after administration of 400 mg/kg of the compound; No higher dose tested. The assay is classed as functional, organism-based. On the set-up: dose 400 mg/kg. As to conditions: Mus musculus.
In assay [15] the test system is L1210. Description: Increase in life span of tumor L1210 leukemic mice 1-9 days after 400 mg/kg administered. The assay is classed as functional, Mus musculus. Summed up:
as §1

Assay [16] relates to L1210. Description: Toxicity against L1210 leukemic cells 1-9 days after administration of 400 mg/kg of the compound; No higher dose tested. Type of assay: functional, organism-based. On the set-up: dose 400 mg/kg. As to conditions: Mus musculus. Summed up:
as §2

Assay [17] relates to L1210. Description: Toxicity against L1210 leukemic cells 1-5 days after administration of 200 mg/kg of the compound; Yes. The assay is classed as functional, organism-based. On the set-up: dose 200 mg/kg. As to conditions: Mus musculus. Summed up: as §2
Assay [18] relates to L1210. Description: Increase in life span of tumor L1210 leukemic mice 1-5 day after 200 mg/kg administered. Type of assay: functional, Mus musculus. Summed up:
as §1

The subject of assay [19] is L1210. Description: Increase in life span of tumor L1210 leukemic mice 1-5 days after 100 mg/kg administered. The assay is classed as functional. The following applies: Mus musculus. Summed up: as §1
In assay [20] the test system is L1210. The assay is described as follows: […] against L1210 leukemic cells 1-5 days after administration of 100 mg/kg of the compound; Yes. As to conditions: Mus musculus. On the set-up: dose 100 mg/kg. Type of assay: functional, organism-based.
The test system of assay [21] is P388. Description: Toxicity against P388 leukemic cells 1-9 days after administration of 6 mg/kg of the compound; y= Yes. Type of assay: functional, organism-based. Further details: dose 6 mg/kg. As to conditions: Mus musculus. Summed up: (§3)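 Host toxicity was scored in leukemia-bearing mice as drug-induced shortening of life span when higher doses were given on the same schedule: y = yes, n = no, nt = no higher dose tested.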

For assay [22], the system named is L1210. Description: Toxicity against L1210 leukemic cells 1-5 days after administration of 200 mg/kg of the compound; nt= No higher dose tested. The assay is classed as functional, organism-based. Further details: dose 200 mg/kg. The following applies: Mus musculus. The essentials: as §3
In assay [23] the test system is L1210. The assay is described as follows: Number of mice surviving 1-5 days after 200 mg/kg administered; 2/6. Type of assay: functional, Mus musculus.
Assay [24] deals with L1210. The assay is described as follows: Increase in life span of tumor L1210 leukemic mice 1-5 days after 200 mg/kg administered. The assay is classed as functional, Mus musculus. Summed up:
as §1

Assay [25] has as its system P388. The assay is described as follows: Increase in life span of tumor P388 leukemic mice 1-9 days after 6 mg/kg administered. Type of assay: functional, Mus musculus. Summed up:
as §1

Assay [26] relates to L1210. Description: Increase in life span of tumor L1210 leukemic mice 1-5 days after 12.5 mg/kg administered. Type of assay: functional, Mus musculus. Summed up:
as §1

Assay [27] concerns L1210. Description: […] against L1210 leukemic cells 1-5 days after administration of 12.5 mg/kg of the compound; Yes. The following applies: Mus musculus.
In assay [28] the test system is L1210. Description: Toxicity against L1210 leukemic cells 1-9 days after administration of 200 mg/kg of the compound; Yes. The assay is classed as functional, organism-based. On the set-up: dose 200 mg/kg. As to conditions: Mus musculus. Summed up:
as §2

In assay [29] the test system is L1210. The assay is described as follows: Increase in life span of tumor L1210 leukemic mice 1-9 day after 200 mg/kg administered. Type of assay: functional, Mus musculus. The essentials: as §1
In assay [30] the test system is L1210. Description: Toxicity against L1210 leukemic cells 1-5 days after administration of 200 mg/kg of the compound; No higher dose tested. As to conditions: Mus musculus. Further details: dose 200 mg/kg. The assay is classed as functional, organism-based. Summed up: as §2

`Nc1ncnc2c1ncn2[C@@H]1O[C@H](CO)[C@@H](O)[C@H]1O` [ADENOSINE]: the ILS worked out at 48 with L1210 [1], 54 in the assay on P388 [5] and 24 with P388 (Mus musculus). Moreover, the Toxicity entry with L1210 [2] and in the assay on P388 [3] was “Not toxic” each time. This compound also gave a Cures with L1210 [4] of 1. For the same compound, in the assay on L1210 [6], the IC50 is 0.4 µM.
Take `COC(=N)c1nn(C2O[C@H](CO)[C@@H](O)[C@H]2O)c2ncnc(N)c12` (stereo partly specified): the Toxicity result with L1210 [7] was “No higher dose tested”. Besides, the ILS in the assay on L1210 [8] turned out to be 64.
With `N/C(=N\O)c1nn(C2O[C@H](CO)[C@@H](O)[C@H]2O)c2ncnc(N)c12` (stereo partly specified), the Toxicity result with P388 [9] and in the assay on L1210 [10] was “Active” each time. Further, the IC50 with L1210 [6] worked out at 0.18 µM. For the same compound, the Cures with L1210 [11] is listed as 1. For the same compound, the values for the ILS with L1210 [12] and in the assay with P388 [13] were 78 and 33, respectively.
For the compound `OC[C@H]1OC(n2ncc3c(Nc4ccccc4)ncnc32)[C@H](O)[C@@H]1O` (stereo partly specified), the Toxicity result with L1210 [14] was “No higher dose tested”. This compound displayed an ILS with L1210 [8] of -4.
`OC[C@H]1OC(n2ncc3c(NCc4ccco4)ncnc32)[C@H](O)[C@@H]1O` (stereo partly specified): the IC50 with L1210 [6] was more than 100 µM. The compound also gave an ILS in the assay with L1210 [15] of 6. Also, the Toxicity entry with L1210 [16] is “No higher dose tested”.
Regarding `CSc1ncnc2c1cnn2C1O[C@H](CO)[C@@H](O)[C@H]1O` (stereo partly specified), the Toxicity result in the assay with L1210 [17] was “Active”. Further, the IC50 with L1210 [6] is 9 µM. In the assay on L1210 [18], this compound yielded an ILS of 19.
As for `OC[C@H]1OC(n2ncc3c(NCc4ccccc4)ncnc32)[C@H](O)[C@@H]1O` (stereo partly specified), in the assay on L1210 [10], the Toxicity result was “Active”. The compound further yielded an ILS in the assay with L1210 [12] of 3.
`C=CCSc1ncnc2c1cnn2C1O[C@H](CO)[C@@H](O)[C@H]1O` (stereo partly specified) came in with an ILS at 100 mg/kg in the assay on L1210 [19] of 2%. In addition, the Toxicity entry with L1210 [20] was “Active”.
Regarding `NC(=O)c1nn(C2O[C@H](CO)[C@@H](O)[C@H]2O)c2ncnc(N)c12` (stereo partly specified), the Toxicity entry with P388 [21] and in the assay with L1210 [22] was “No higher dose tested” throughout. Also, the IC50 with L1210 [6] was determined as 0.1 µM. In the assay on L1210 [23], this compound yielded a Cures of 2. For the same compound, the values for the ILS with L1210 [24] and in the assay with P388 [25] were 136 and 90, respectively.
In the case of `OC[C@H]1OC(n2ncc3c(NO)ncnc32)[C@H](O)[C@@H]1O` (stereo partly specified), in the assay with L1210 [6], the IC50 was 10 µM. Moreover, in the assay with L1210 [26], the ILS is given as 14. Besides, the Toxicity result with L1210 [27] is “Active”.
In the case of `OC[C@H]1OC(n2ncc3cncnc32)[C@H](O)[C@@H]1O` (stereo partly specified), the IC50 in the assay with L1210 [6] is more than 100 µM. For the same compound, the Toxicity entry with L1210 [28] was “Active”. In addition, the ILS in the assay on L1210 [29] is -3.
On to `CN(C)c1ncnc2c1cnn2C1O[C@H](CO)[C@@H](O)[C@H]1O` (stereo partly specified), for which, in the assay with L1210 [24], the ILS turned out to be 0. In the assay with L1210 [30], the Toxicity result is “No higher dose tested”.
